Laboratory results: ChEMBL document CHEMBL3822431, “Hydroxychalcone inhibitors of Streptococcus mutans glucosyl transferases and biofilms as potential anticaries agents” (Bioorg Med Chem Lett, 2016)
Calls of active or inactive are those of the source. The rule behind the calls is not given here.

Key:
[1] = target: T1, Glucosyltransferase-I (Streptococcus mutans serotype c (strain ATCC 700610 / UA159)) (UniProt P08987); assay: Inhibition of Wild-type Streptococcus mutans UA159 glucosyltransferase B at 50 uM by zymography
T1 sequence (whole entry): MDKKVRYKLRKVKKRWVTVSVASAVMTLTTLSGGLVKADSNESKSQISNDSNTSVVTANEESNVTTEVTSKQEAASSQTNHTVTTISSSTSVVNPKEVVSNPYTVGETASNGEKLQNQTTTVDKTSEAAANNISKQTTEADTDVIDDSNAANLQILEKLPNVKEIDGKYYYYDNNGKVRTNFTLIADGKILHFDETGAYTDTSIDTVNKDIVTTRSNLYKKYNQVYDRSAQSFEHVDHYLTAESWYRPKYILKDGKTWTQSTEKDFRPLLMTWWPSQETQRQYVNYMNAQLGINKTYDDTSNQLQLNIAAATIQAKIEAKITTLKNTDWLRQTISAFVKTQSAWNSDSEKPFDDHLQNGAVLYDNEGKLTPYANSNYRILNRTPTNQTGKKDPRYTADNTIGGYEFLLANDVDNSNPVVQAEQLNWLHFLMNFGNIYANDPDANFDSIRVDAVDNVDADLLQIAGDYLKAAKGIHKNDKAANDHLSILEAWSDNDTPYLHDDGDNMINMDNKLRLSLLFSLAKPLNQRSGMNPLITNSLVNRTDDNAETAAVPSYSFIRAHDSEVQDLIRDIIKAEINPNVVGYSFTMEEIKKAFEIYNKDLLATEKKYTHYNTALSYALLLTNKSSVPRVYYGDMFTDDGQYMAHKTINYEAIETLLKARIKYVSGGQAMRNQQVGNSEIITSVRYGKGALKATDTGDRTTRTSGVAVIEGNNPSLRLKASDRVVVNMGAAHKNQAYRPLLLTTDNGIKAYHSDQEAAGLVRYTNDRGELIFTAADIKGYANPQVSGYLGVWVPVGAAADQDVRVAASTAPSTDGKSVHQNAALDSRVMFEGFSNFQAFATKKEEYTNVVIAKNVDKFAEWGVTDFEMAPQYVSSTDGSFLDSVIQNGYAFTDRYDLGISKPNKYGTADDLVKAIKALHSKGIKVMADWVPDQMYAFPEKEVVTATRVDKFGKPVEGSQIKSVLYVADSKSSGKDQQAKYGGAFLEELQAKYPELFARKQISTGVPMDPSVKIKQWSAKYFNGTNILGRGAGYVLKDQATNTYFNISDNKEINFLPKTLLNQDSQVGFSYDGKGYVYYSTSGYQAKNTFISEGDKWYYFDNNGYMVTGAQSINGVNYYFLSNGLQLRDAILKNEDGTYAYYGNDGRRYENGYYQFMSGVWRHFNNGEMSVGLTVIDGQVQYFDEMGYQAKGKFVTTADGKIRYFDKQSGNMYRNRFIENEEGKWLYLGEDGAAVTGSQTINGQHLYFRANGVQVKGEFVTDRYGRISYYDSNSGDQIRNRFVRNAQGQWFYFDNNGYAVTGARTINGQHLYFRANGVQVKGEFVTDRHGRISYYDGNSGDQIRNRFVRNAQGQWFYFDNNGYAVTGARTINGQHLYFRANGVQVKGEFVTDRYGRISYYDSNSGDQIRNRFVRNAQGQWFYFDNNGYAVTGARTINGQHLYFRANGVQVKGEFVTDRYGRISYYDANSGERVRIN
Procedure, shortened: (§1)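 Compound (50 µM) added to overnight S. mutans UA159 wild-type cultures; Gtfs concentrated from supernatants, run on duplicate SDS-PAGE; second gel used for zymogram, glucan band intensity taken as Gtf activity.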

[2] = target: T2, Glucosyltransferase-S (Streptococcus mutans serotype c (strain ATCC 700610 / UA159)) (UniProt P49331); assay: Inhibition of Wild-type Streptococcus mutans UA159 glucosyltransferase D at 50 uM by zymography; procedure, shortened: as §1
T2 sequence (whole entry): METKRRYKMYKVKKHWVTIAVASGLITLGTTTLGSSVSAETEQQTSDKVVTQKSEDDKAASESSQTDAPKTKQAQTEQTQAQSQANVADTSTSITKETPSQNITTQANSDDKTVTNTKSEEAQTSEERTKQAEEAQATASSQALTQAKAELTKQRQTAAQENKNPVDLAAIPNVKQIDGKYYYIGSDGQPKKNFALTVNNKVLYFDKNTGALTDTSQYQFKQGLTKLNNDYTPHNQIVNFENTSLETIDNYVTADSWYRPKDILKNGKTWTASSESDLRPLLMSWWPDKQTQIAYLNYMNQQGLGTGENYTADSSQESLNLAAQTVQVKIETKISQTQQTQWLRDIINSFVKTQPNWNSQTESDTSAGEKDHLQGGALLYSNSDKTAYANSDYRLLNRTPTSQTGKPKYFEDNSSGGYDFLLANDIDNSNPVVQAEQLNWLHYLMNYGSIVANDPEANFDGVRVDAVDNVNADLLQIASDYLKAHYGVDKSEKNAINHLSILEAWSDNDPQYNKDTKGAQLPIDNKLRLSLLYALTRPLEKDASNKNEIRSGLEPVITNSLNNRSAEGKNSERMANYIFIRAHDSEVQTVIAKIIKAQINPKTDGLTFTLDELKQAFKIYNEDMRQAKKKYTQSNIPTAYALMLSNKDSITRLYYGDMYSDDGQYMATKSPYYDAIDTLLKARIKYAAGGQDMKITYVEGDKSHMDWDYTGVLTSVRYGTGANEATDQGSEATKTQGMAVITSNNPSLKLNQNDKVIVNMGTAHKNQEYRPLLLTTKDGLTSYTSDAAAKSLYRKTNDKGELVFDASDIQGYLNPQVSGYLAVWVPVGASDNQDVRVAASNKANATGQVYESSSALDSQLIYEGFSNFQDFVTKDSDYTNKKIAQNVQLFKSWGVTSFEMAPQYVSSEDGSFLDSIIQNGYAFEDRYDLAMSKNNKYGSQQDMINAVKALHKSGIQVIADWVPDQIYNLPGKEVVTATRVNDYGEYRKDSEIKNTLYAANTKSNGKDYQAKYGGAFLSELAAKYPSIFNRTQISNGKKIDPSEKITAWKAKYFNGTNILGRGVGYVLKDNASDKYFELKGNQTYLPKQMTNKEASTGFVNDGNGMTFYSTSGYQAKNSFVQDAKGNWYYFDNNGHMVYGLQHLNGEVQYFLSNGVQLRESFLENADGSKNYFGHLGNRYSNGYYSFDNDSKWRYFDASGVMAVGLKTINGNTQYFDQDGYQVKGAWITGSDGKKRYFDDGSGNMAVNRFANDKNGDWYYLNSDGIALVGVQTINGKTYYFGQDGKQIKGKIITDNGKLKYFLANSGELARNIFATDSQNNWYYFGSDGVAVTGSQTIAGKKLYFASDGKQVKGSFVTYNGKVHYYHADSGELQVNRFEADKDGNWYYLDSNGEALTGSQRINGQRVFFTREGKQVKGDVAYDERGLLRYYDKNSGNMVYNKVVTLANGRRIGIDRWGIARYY

| SMILES | inhibition [1] | inhibition [2] |
| --- | --- | --- |
| O=C(/C=C/c1ccc(O)cc1O)c1ccc(O)cc1 | Active | Active |
| O=C(/C=C/c1ccc(O)cc1O)c1cccc(O)c1 (stereo in doubt; 9a) | Active | Active |
| O=C(/C=C\c1ccc(O)cc1O)c1cccc(O)c1 | Active | Active |
| O=C(/C=C\c1ccc(O)cc1O)c1ccc(O)cc1 | Active | Active |
| O=C(/C=C/c1cc(O)c(O)cc1O)c1ccccc1O (stereo in doubt; 18c) | Active | Active |
